ChEMBL document CHEMBL1122518, “N-benzylpiperazino derivatives of 3-nitro-4-hydroxycoumarin with H1 antihistamine and mast cell stabilizing properties” (J Med Chem, 1984)
Activity calls are given as the source filed them. The calls are words filed in the database; no cut-off is given here.

Experiments:
[1] = species: Rattus norvegicus; experiment: Ability to inhibit the release of extravasated dye in the rat peritoneal fluids by 50%; format: functional, organism-based
In short: (§1)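 Rats sensitized ip with 2 mL of 1:5 rat antiserum in isotonic saline. 2 h later, 0.3 mL 5% Pontamine Sky Blue given iv, then after 30 s ip challenge with 5 mL Tyrode (heparin 50 μg/mL, ovalbumin 0.4 mg/mL). Compound ip in 1 mL saline 30 s before antigen; dose expressed as concentration in the 6 mL injected. Peritoneal fluid collected 5 min post-challenge.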

[2] = species: Rattus norvegicus; experiment: Ability to inhibit the release of histamine in the rat peritoneal fluids by 50%; format: functional, organism-based; in short: as §1
[3] = molecular target: Histamine H1 receptor (Cavia porcellus, UniProt P31389); experiment: H1-antihistamine activity on guinea pig ileum; format: functional, tissue-based; conditions: read-out: pA2 (converted)
In short: (§2)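 Isolated guinea pig ileum under about 1 g tension, isotonic recording, histamine contractions. Method a: histamine curves repeated at rising antagonist levels in Tyrode; pA2 from a Schild plot of log(CR−1). Methods b/c: antagonist given 10 min (b) or 30 s (c) before double the ~50%-response histamine dose.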

[4] = molecular target: Histamine H1 receptor (Cavia porcellus) (UniProt P31389); experiment: H1-antihistamine activity on guinea pig ileum; Inactive; format: functional, tissue-based; in short: as §2
Sequence of Histamine H1 receptor (Cavia porcellus) (P31389 whole entry): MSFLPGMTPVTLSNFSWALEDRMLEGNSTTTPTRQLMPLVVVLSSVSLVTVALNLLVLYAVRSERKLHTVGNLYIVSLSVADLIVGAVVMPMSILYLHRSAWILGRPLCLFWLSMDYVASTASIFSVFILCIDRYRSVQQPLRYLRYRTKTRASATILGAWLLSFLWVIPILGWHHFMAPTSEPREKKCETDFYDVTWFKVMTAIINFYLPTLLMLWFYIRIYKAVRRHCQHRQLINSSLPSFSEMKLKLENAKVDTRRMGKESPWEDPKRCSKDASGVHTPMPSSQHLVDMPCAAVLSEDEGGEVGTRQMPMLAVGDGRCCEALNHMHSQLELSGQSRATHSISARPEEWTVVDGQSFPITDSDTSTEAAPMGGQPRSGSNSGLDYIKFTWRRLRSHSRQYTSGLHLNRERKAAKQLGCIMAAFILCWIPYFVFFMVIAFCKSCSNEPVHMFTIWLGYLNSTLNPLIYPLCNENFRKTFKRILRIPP

Sequence of Histamine H1 receptor (P31389 whole entry): as above

Row | Structure (SMILES) | IC50 [1] [µM] | IC50 [2] [µM] | Kb [3] [µM] | pA2 [4]
1 | CCCc1c(OCC(O)CN2CCN(Cc3ccc(Cl)cc3)CC2)ccc2c(O)c([N+](=O)[O-])c(=O)oc12 (stereo not drawn) | 16 | 2.6 |  | 
2 | COc1ccc(CN(CCN(C)C)c2ccccn2)cc1 [PYRILAMINE] | 29 | > 200 |  | 
3 | O=c1oc2cc(OCCN3CCN(Cc4ccc(Cl)cc4)CC3)ccc2c(O)c1[N+](=O)[O-] | 100 |  | 0.158 | 
4 | O=c1oc2cc(OCC(O)CN3CCN(Cc4ccc(Cl)cc4)CC3)ccc2c(O)c1[N+](=O)[O-] (stereo not drawn) | 20 | < 2 |  | 
5 | O=c1oc2cc(CN3CCN(Cc4ccc(Cl)cc4)CC3)ccc2c(O)c1[N+](=O)[O-] | 83 | 14 |  | 
6 | O=C(O)c1cc(=O)c2c(OCC(O)COc3cccc4oc(C(=O)O)cc(=O)c34)cccc2o1 [CROMOLYN SODIUM] | 5.8 | 0.74 |  | inactive
7 | O=c1oc2cc(OCCCN3CCN(Cc4ccccc4)CC3)ccc2c(O)c1[N+](=O)[O-] | > 200 | 28 |  | 
8 | CN1CCC(=C2c3ccccc3CC(=O)c3sccc32)CC1 [KETOTIFEN] | 9.1 | > 200 |  | 
9 | CN1CCN(CCCOc2ccc3c(O)c([N+](=O)[O-])c(=O)oc3c2)CC1 | 13 | < 2 | 100 | 
10 | O=c1oc2cc(OCCCN3CCN(Cc4ccc(Cl)cc4)CC3)ccc2c(O)c1[N+](=O)[O-] | 5.8 | 1.9 | 0.001 | 
